E coli WT exp: E. coli BW25113 growth inhibition, expanded screen. OD600 absorbance. growth inhibition, % at 100 µM. 0.15% of 98,000 active. AID 710;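 active means growth inhibition above about 50% at one test dose, limit read from the data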;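 further: growth measured after 20 h incubation at 37 °C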
Ecoli tolC: E. coli tolC mutant growth inhibition. E. coli BW25113 tolC mutant growth, OD615. growth inhibition, % at 10 µM (by protocol). 2.2% of 65,000 active. AID 573;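 active means growth inhibition at or above a cutoff equal to the mean over every tested compound plus 3 SD, cut at about 60% in these data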;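 further: growth measured after 20 h incubation at 37 °C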
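Doses: one dose of 10 µM final / Material: E. coli BW25113 ΔtolC::kan, tolC deletion mutant strain / Buffer or medium: LB with kanamycin 50 µg/mL / Evaluation: percent growth inhibition / Detection: optical density read at 615 nm / Incubation: 37 °C, 20 h exposure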
PostGolgi ctrl: growth of the yeast control strain, post-Golgi counter-screen | efflux-deficient yeast background strain, growth absorbance A615, 16 h | inhibition, % at 10 µM | 5% of 98,000 active
HePTP inhibitor: human HePTP phosphatase inhibition; recombinant HePTP phosphatase activity, OD absorbance; inhibition, % at 20 µM; 0.64% of 110,000 active; AID 521; in the data active means inhibition above about 50%;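 further: plate controls were vehicle for no effect and reference inhibitor for full effect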
PLAP activator: human PLAP activation | purified PLAP enzyme, luminescent substrate read-out; hits give high values | activation fold at 20 µM | 1.2% of 96,000 active | AID 696; in the data active means activation fold above about 2
Target sequence (P05187 whole entry, looked up): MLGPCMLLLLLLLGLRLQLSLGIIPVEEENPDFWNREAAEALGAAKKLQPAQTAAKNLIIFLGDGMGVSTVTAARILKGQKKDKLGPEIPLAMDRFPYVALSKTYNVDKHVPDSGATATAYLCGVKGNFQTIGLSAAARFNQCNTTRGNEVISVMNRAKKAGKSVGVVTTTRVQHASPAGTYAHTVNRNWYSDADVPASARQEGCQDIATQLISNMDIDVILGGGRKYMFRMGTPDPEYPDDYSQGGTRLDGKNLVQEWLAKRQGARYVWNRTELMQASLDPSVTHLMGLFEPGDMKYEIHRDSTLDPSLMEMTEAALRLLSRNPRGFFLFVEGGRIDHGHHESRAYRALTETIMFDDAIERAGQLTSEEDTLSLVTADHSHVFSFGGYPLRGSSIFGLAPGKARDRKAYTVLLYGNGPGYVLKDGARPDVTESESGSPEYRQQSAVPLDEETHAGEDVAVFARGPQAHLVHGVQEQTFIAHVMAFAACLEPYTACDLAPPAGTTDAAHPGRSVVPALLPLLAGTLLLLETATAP
PostGolgi yeast: growth inhibition of a yeast mutant, post-Golgi transport screen | AID 739 | inhibition, % at 10 µM | 0.9% of 98,000 active | post-Golgi transport phenotypic cell assay;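 further: yeast cells grown in 1536-well plates; yeast grown about 18 h at 30C before absorbance read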
An asterisk follows results filed as active; ! = not confirmed by another sample. Shown are actives, neighbours in structure and some others; about 5.4% of the full set was active somewhere. Unless noted, no stated cut-off is given here; in the data, active means inhibition above about 30%; inactive means the rest.

COCCOC(=O)C(C#N)c1nc2ccccc2nc1N1CCCC1 (stereo not drawn) was read as E coli WT exp 4, Ecoli tolC 31, PostGolgi ctrl 11, HePTP inhibitor 9, PLAP activator 0.9 and PostGolgi yeast -9.
For O=C(COc1ccccc1)Nc1ccc(-c2nc3ncccc3o2)cc1 the results were HePTP inhibitor -1.
For CN1CCN(C(=O)CC23CC4CC(CC(C4)C2)C3)CC1 the results were E coli WT exp -3, Ecoli tolC -15, PostGolgi ctrl 19, HePTP inhibitor 104*!, PLAP activator 1.2 and PostGolgi yeast 6.
CCOC(=O)N1CCN(CC(O)COc2ccccc2C(C)CC)CC1 (stereo not drawn) was read as E coli WT exp 2, Ecoli tolC -7, PostGolgi ctrl 26, HePTP inhibitor 7, PLAP activator 1.6 and PostGolgi yeast 50*.
CCN1CCN(C(=O)Nc2ccc(Cc3ccc(NC(=O)N4CCN(CC)CC4)cc3)cc2)CC1 was read as E coli WT exp -5, Ecoli tolC -2, PostGolgi ctrl 0, HePTP inhibitor -14, PLAP activator 2* and PostGolgi yeast 9.
`COc1cccc(OC)c1Oc1ccc(C(F)(F)F)cn1` gave E coli WT exp 5, Ecoli tolC -6, PostGolgi ctrl 4, HePTP inhibitor 9, PLAP activator 1 and PostGolgi yeast 0.
CC(C)c1nc(N2CCN(C(=O)c3ccco3)CC2)c2c3c(sc2n1)CCCC3 was read as E coli WT exp 3, Ecoli tolC 79*, PostGolgi ctrl 18, HePTP inhibitor -1, PLAP activator 1.4 and PostGolgi yeast 4.
O=C1OCC(CO)(CO)N=C1NNc1ccccc1Cl was read as E coli WT exp 8, PostGolgi ctrl 8, PLAP activator 0.9 and PostGolgi yeast 2.
For CCOc1cccc(-c2nnc3sc(-c4cc(OC)c(OC)cc4OC)nn23)c1 the results were Ecoli tolC 0, HePTP inhibitor -2 and PLAP activator 1.
For Cc1cc(N)ccc1-n1c(C)ccc1C the results were E coli WT exp 18, Ecoli tolC -14, PostGolgi ctrl 25, HePTP inhibitor 8, PLAP activator 1.2 and PostGolgi yeast -4.
Screening CCN(CC)S(=O)(=O)c1ccc(C(=O)OCn2nnc3ccccc3c2=O)cc1 returned E coli WT exp -14, Ecoli tolC 23, PostGolgi ctrl 78*, PLAP activator 1 and PostGolgi yeast 89*.
`CCn1c(C)nc2cc(C(=O)n3cc(C(=O)c4cc(F)ccc4O)cn3)ccc21` gave Ecoli tolC -2, HePTP inhibitor 6 and PLAP activator 2.1*.
For CC/C(=C\C(=O)c1ccncc1)Nc1ccc(Br)cc1 the results were E coli WT exp 8, PostGolgi ctrl 37*, PLAP activator 1.1 and PostGolgi yeast 34*.
COc1ccccc1CNC(=O)c1ccc(S(=O)(=O)N2CCCC2)cc1 was read as E coli WT exp -3, Ecoli tolC 3, PostGolgi ctrl 17, HePTP inhibitor 4, PLAP activator 1 and PostGolgi yeast 3.
For CCc1cc(/C(Cc2ccccn2)=N\O)c(O)cc1O the results were E coli WT exp 5, PostGolgi ctrl 3, PLAP activator 1 and PostGolgi yeast 1.
For CCOc1ccccc1N1CCN(C(=O)Nc2ccc(F)c(Cl)c2)CC1 the results were E coli WT exp 10, Ecoli tolC 96*, PostGolgi ctrl 17, HePTP inhibitor 8, PLAP activator 1.1 and PostGolgi yeast 0.
COc1ccc(C2(CC(=O)Nc3ccccc3C)C(=O)c3ccccc3C2=O)cc1 was read as HePTP inhibitor -4.
O=[N+]([O-])c1ccc(OC/C=C2\Oc3ccc([N+](=O)[O-])cc3C2N2CCOCC2)cc1 (stereo not drawn) was read as E coli WT exp -19, PostGolgi ctrl 35*, PLAP activator 1.3 and PostGolgi yeast 12.
`CN(C)c1nccc(N(Cc2ccccc2)Cc2ccccc2)c1C#N` gave E coli WT exp -4, PostGolgi ctrl 30*, HePTP inhibitor 10, PLAP activator 1.2 and PostGolgi yeast 0.
For CC1CCN(C(C(=O)Nc2ccc3c(c2)OCO3)c2ccccc2)CC1 (stereo not drawn) the results were E coli WT exp 3, Ecoli tolC 7, PostGolgi ctrl 5, HePTP inhibitor 6, PLAP activator 2.2* and PostGolgi yeast -1.
`Cc1ccc(N(CC(=O)NC2CCCC2)S(=O)(=O)c2ccc(F)cc2)cc1` gave HePTP inhibitor -4.
`COc1ccc(C(=O)Nc2nnc(C(F)(F)F)s2)cc1` gave E coli WT exp -16, Ecoli tolC 11, PostGolgi ctrl 42*, HePTP inhibitor -4, PLAP activator 1.1 and PostGolgi yeast -3.
`CC1(C)Cc2c(C#N)c(N3CCN(C(=O)c4ccccc4)CC3)nc(-c3ccco3)c2CS1` gave E coli WT exp -9, Ecoli tolC -2, PostGolgi ctrl 35*, HePTP inhibitor -8 and PostGolgi yeast 14.
Screening COCCNc1cc(C)nc2c3c(C)cc(C)nc3nn12 returned E coli WT exp 3, Ecoli tolC -5, PostGolgi ctrl 0, HePTP inhibitor 7, PLAP activator 1.8 and PostGolgi yeast 47*.
Screening CCOC(=O)c1c(C)nc2cc(C)ccn12 returned E coli WT exp -2, Ecoli tolC 0, PostGolgi ctrl 5, HePTP inhibitor 6, PLAP activator 1 and PostGolgi yeast 1.
`COC(=O)c1ccc(N2CCOCC2)c(F)c1` gave E coli WT exp 10, PostGolgi ctrl 12, PLAP activator 0.9 and PostGolgi yeast 19.
COC(=O)c1sc(S(=O)(=O)N2CCN(c3ccccc3)CC2)c(C(=O)OC)c1C was read as E coli WT exp 1, Ecoli tolC 17, PostGolgi ctrl 11, HePTP inhibitor 12, PLAP activator 1.4 and PostGolgi yeast 3.
`Cc1ccc2oc(-c3ccc(C)c(NC(=O)c4ccc(Br)o4)c3)nc2c1` gave HePTP inhibitor -6.
For CC(C)NC(=O)c1onc(CSc2ccccc2F)c1C(=O)O the results were E coli WT exp -6, PostGolgi ctrl 39*, PLAP activator 0.9 and PostGolgi yeast -2.
Nc1c(-c2ccc(Cl)cc2)cnc2ncnn12 was read as E coli WT exp 6, PostGolgi ctrl 14, PLAP activator 1.2 and PostGolgi yeast -4.
`CCc1nnc(NC(=O)c2ccc(COc3ccccc3)o2)s1` gave E coli WT exp 0, Ecoli tolC -2, PostGolgi ctrl 53*, HePTP inhibitor -2, PLAP activator 0.8 and PostGolgi yeast -8.
For COc1ccc2nc(N3CCC(C)CC3)c(C#N)cc2c1 the results were E coli WT exp 5, Ecoli tolC 97*, PostGolgi ctrl 7, HePTP inhibitor 11, PLAP activator 1.4 and PostGolgi yeast 0.
`CC(=O)c1c(C)n([O-])c2ccc(C)cc2[n+]1=O` gave E coli WT exp 53*, Ecoli tolC 72*, PostGolgi ctrl 12, HePTP inhibitor 8, PLAP activator 1 and PostGolgi yeast 18.
`O=C(O)C(Cc1ccc(O)cc1)c1ccccc1` (stereo not drawn) gave HePTP inhibitor -26.
